Screens deposited in PubChem by Broad Institute.
An excerpt weighted towards active compounds, which were near 3% of everything screened.
SIRT5 block: sirtuin-5 (human) deacylase inhibition; actives 1.1% (n = 330,000); inhibition, % at 15 µM; Purified SirT5, succinyl-peptide AMC, trypsin-coupled fluorescence; in the data active = inhibition above about 15%
Target sequence (Q9NXA8 whole entry, looked up): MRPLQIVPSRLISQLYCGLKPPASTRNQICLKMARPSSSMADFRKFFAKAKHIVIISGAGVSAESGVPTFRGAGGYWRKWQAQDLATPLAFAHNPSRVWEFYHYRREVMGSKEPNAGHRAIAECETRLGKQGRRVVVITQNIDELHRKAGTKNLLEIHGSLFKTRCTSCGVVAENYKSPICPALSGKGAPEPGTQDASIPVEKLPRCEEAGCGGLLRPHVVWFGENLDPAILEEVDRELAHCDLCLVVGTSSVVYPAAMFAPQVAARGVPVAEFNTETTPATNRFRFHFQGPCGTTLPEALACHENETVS
Statin myotox sup: suppression of simvastatin myotoxicity | actives 0.78% (n = 330,000) | AID 602340 | C2C12 myotubes + simvastatin, ATP luminescence, 48 h; scaled: DMSO 0, geranylgeraniol control 100 | rescue of ATP level, % at 7.49 µM;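 active = mean ATP rescue above about 67%, or every replicate alone reaching that limit, limit read from the data, passing the limit was not always enough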;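 also: myotubes were challenged with 10 µM simvastatin during compound exposure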
Ecoli rRNA inh: selective bacterial rRNA inhibition in E. coli. E. coli WT GFP vs humanized-ribosome RFP mutants, fluorescence, 24 h; hits give low values; DMSO median 0, no signal -100. GFP signal change (wild-type ribosome), % (no concentration beside the values). actives 1.6% (n = 350,000). AID 720706;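 active = significant combined selectivity score with lowered wild-type GFP, culture density cut under 30%, mutant RFP and density less affected; inactive = any of these conditions unmet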
Cneo AK release: Cryptococcus neoformans lysis via adenylate kinase release. C. neoformans lysis, adenylate kinase release luminescence, 4 h; normalised: neutral wells 0, clomiphene wells 100. lysis activity, % at 15 µM. actives 0.2% (n = 360,000). AID 651654;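 active = mean lysis activity across replicates of at least 80%, whatever share of replicates individually reach that level; inactive = mean lysis activity below 80%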
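Signal: Adenylate kinase release luminescence | Assay system: Log-phase Cryptococcus neoformans yeast cells | Input: Cells at 5 × 10^6 per mL | Buffer or medium: Fresh YPD growth medium | Compound: Single dose | Schedule: Static 4 h at 37 °C with compound, 1 h detection | Controls: Clomiphene | Read-out: Luminescence rise reflecting yeast cell lysis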
S100A4 MyoIIA: blocks human S100A4 binding to myosin IIA peptide | P26447 | S100A4/TAMRA-MyoIIA peptide fluorescence polarization | inhibition, % at 10.7 µM | actives 0.14% (n = 360,000) | AID 652163;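 active = mean inhibition of at least 70% across replicates, with every replicate also reaching that level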
Target sequence (P26447 whole entry, looked up): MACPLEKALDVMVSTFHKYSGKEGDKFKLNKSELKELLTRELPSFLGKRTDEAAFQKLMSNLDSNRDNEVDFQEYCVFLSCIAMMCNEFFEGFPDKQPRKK
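Test system: S100A4 monomer protein. Medium: HEPES buffer with Ca2+, pH 7.2. Reagent: fluorescent myosin IIA peptide, 5 nM. Compound dosing: single-point compound testing. Timing: 5 min between mix addition and reading. Benchmarks: DMSO neutral and TFP positive wells.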
PGC1a acetyl inh: lowers PGC1a acetylation signal in U2OS cells | actives 0.17% (n = 350,000) | AID 651687 | AlphaScreen anti-acetyl-lysine; with virally co-expressed GCN5 acetyltransferase | inhibition, % at 15.6 µM;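 active = every replicate shows inhibition of at least 40%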;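 also: 0% = neutral control wells and 100% = positive control wells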
* = called active by the depositor; nt = no result shown.

SMILES	SIRT5 block	Statin myotox sup	Ecoli rRNA inh	Cneo AK release	S100A4 MyoIIA	PGC1a acetyl inh
O=[N+]([O-])c1cc(/C=N/O)ccc1Sc1ccccc1	nt	171*	nt	-1	nt	-10
C/C=C/c1ccc([C@@H]2[C@@H](CO)N(C(C)=O)[C@H]2CN(C(=O)COC)C(C)C)cc1	34*	2	0	8	3	1
Cc1cc(Cl)c(S(=O)(=O)Nc2ccc3c(c2)OCO3)cc1OCC(N)=O	nt	101*	nt	0	nt	-13
COc1ccc(CCNc2nc(=S)[nH]c3cc(OC)c(OC)cc23)cc1OC	-1	nt	0	nt	-4	nt
COc1ccccc1C1OCC(C)([N+](=O)[O-])CO1 (stereo not drawn)	-6	0	7	-2	0	2
CCOC(=O)Cc1nn(Cc2ccccc2)c(=O)c2ccccc12	-9	nt	-26*	nt	-3	nt
CC(=O)N(C)C[C@@H]1Oc2cc(C#CCC(C)C)ccc2S(=O)(=O)N([C@H](C)CO)C[C@@H]1C	0	8	-3	6	114*	-4
NNc1nc(-c2ccccc2)cc(-c2ccc(Br)cc2)n1	1	23	-25*	-1	-13	-10
O=C(Nc1ccc(Oc2ccccc2)cc1)c1csc([C@@H]2O[C@H](CO)[C@@H](O)[C@H]2O)n1	-1	9	-31*	-1	0	nt
O=C(CC1CC1)N1CC2(C1)[C@H](c1ccccc1)[C@@H](CO)N2Cc1cccc(F)c1	0	nt	3	nt	1	28
CC(C)C(=O)Nc1ccc2c(c1)C(=O)N(C)[C@H]1CC[C@@H](CC(=O)NCc3cccc(F)c3)O[C@@H]1CO2	nt	-8	-1	-5	nt	-7
CC(C)NC(=O)Nc1cccc2c1O[C@@H](CN(C)CC1CCCCC1)[C@H](C)CN([C@@H](C)CO)C2=O	4	nt	-11	nt	2	-6
O=C1/C(=C/c2ccc(N3CCOCC3)o2)SC(=Nc2ccccc2)N1CCc1c[nH]c2ccccc12	nt	-169	nt	8	nt	62*
CCCN1C(=O)C(O)(C2CC(=O)CC(C)(C)O2)c2ccccc21 (stereo not drawn)	nt	-5	nt	126*	nt	6
COc1ccc2c3c(n(C)c2c1)[C@H](CO)N(C(=O)CC1CC1)CC31CN(C(=O)C2CCC2)C1	-3	nt	-3	nt	14	nt
Oc1ccccc1-c1cc(-c2ccccc2)no1	nt	94*	nt	-5	nt	4
CCNC(=O)COC(=O)COc1ccc(Cl)cc1C	nt	1	nt	0	nt	7
C[C@@H]1CCCCO[C@@H](CN(C)S(=O)(=O)c2cccs2)[C@H](C)CN([C@H](C)CO)C(=O)c2cc(NC(=O)Nc3ccccc3)ccc2O1	7	nt	0	-3	0	-4
O=C(COC(=O)c1ccccc1Br)NCCC1=CCCCC1	1	0	-51*	0	-1	7
CN(CC(=O)Nc1ccc(N2CCOCC2)cc1)CC(=O)Nc1ccccc1C#N	nt	95*	nt	6	nt	0
CO[C@H]1CN(C)C(=O)c2cc(NC(C)=O)ccc2OC[C@@H](C)N(CCC(F)(F)F)C[C@H]1C	16*	5	3	-2	2	1
CCOc1cc(/C=N\Nc2ccc([N+](=O)[O-])cc2)ccc1OCC(=O)Nc1ccc(C)c(C)c1	nt	103*	nt	0	nt	-2
COc1ccccc1S(=O)(=O)N[C@H]1C=C[C@@H](CC(=O)N2CCN(C)CC2)O[C@@H]1CO	1	5	0	-1	42	7
CCOc1ccccc1N(C(=O)Nc1cccc(Cl)c1)C1=NC(C)CS1 (stereo not drawn)	-4	11	-39	-1	6	2
COc1cccc(-c2ccc([C@H]3[C@H]4CN(C(=O)C5CCC5)CC(=O)N4[C@H]3CO)cc2)c1	3	nt	-6	nt	11	-19
SMILES	SIRT5 block	Statin myotox sup	Ecoli rRNA inh	Cneo AK release	S100A4 MyoIIA	PGC1a acetyl inh
O=[N+]([O-])c1cccc(N=Nc2ccc(O)cc2O)c1	9	-59	-21*	-1	-1	-18
COc1cc(CNCc2ccccn2)ccc1OCc1ccc(Cl)cc1	0	nt	3	8	-3	-13
CC1CC(C)(C)N2C(=O)C3(Nc4ccccc4S3)c3cccc1c32 (stereo not drawn)	nt	29	nt	22	nt	-5
C[C@H]1CN([C@@H](C)CO)C(=O)c2cccc(NC(=O)C3CCCCC3)c2O[C@@H]1CN(C)CC1CC1	1	-11	-6	-1	5	-3
CCCNC(=O)Nc1ccc2c(c1)C(=O)N(C)C[C@H](OC)[C@H](C)CN(C(C)=O)[C@H](C)CO2	3	5	1	2	9	-7
CCNC(=S)N1C2CCC1CC(NC(=O)Nc1ccc(C(=O)OCC)cc1)C2 (stereo not drawn)	-1	5	-21*	0	0	11
COc1ccc(C)cc1NC(=O)NNC(=O)C1CCC(C(C)(C)C)CC1 (stereo not drawn)	6	13	-17*	2	-8	nt
Cc1ccc(S(=O)(=O)N(C)C[C@@H]2OCCCC[C@@H](C)Oc3ccc(NS(=O)(=O)c4ccc(Cl)cc4)cc3C(=O)N([C@H](C)CO)C[C@@H]2C)cc1	15	2	1	-1	-2	11
CC(=O)OC[C@]1(OC(C)=O)C[C@@]23CC[C@H]4[C@@](C)(CCC[C@@]4(C)C(=O)O)[C@@H]2CC[C@@H]1C3	0	2	-14	0	-10	nt
Cc1ccc(S(=O)(=O)Nc2ccc3c(c2)C(=O)N([C@@H](C)CO)C[C@@H](C)[C@@H](CN(C)CC2CCCCC2)OCCCC[C@H](C)O3)cc1	17*	nt	-8	-3	2	-19
CC1Cc2ccccc2N1C(=O)C1CCN(S(=O)(=O)Cc2ccccc2)CC1 (stereo not drawn)	nt	103*	nt	4	nt	-12
